{"source": "ChEMBL document CHEMBL1153806", "about": "“Preclinical efficacy of a carboxylesterase 2-activated prodrug of doxazolidine” (J Med Chem, 2009)", "key": {"[1]": {"experiment": "Metabolic stability in NOD/SCID mouse plasma up to 24 hrs by reverse-phase HPLC analysis", "type": "ADME, cell-free", "conditions": "read-out: Stability", "summary_of_the_method": "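PPD from a 1 mM DMSO stock diluted 10 µL into 190 µL of plasma (healthy NOD/SCID mouse, or pooled human from 40 donors) at 37 °C; sampled at 0 and 24 h. Samples digested with proteinase K (2 mg/mL) for 4 h at 37 °C, then run on C18 reverse-phase HPLC with a triethylammonium acetate pH 6.0/acetonitrile gradient, detection at 480 nm.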"}, "Mus musculus [2]": {"tested_on": "Mus musculus", "experiment": "Toxicity in athymic nude mouse xenografted with human NCI-H1435 cells expressing CES2 gene assessed as myofibril disorganization and vacuolization of heart tissue administered with six iv injection of 3 to 4 mg/kg by hematoxylin/eosin staining-based microscopy", "type": "organism-based", "set-up": "dose 3-4 mg/kg, route intravenous", "conditions": "in vivo", "summary_of_the_method": "(§1)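 Hearts and livers taken from the H1435 nude-mouse study (six i.v. injections) after CO₂/cervical dislocation. Fixed in 10% formalin for 24 h, paraffin-embedded, and cut at 4 µm. Slides deparaffinized in xylene and ethanol, stained with Mayer's hematoxylin for 2 min, blued in 1% ammonium hydroxide, and counterstained with eosin for 30 s. Examined by light microscopy.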"}, "Mus musculus [3]": {"tested_on": "Mus musculus", "experiment": "Toxicity in athymic nude mouse xenografted with human NCI-H1435 cells expressing CES2 gene assessed as appearance of fibrotic damage in heart tissue administered with six iv injection of 3 to 4 mg/kg by hematoxylin/eosin staining-based microscopy", "type": "organism-based", "set-up": "dose 3-4 mg/kg, route intravenous", "conditions": "in vivo", "summary_of_the_method": "as §1"}, "NCI-H1435 [4]": {"tested_on": "NCI-H1435", "experiment": "Antitumor activity against human NCI-H1435 cells expressing CES2 gene xenografted in pentyl PABC-doxazolidine-pretreated athymic nude mouse assessed as inhibition of tumor growth at 3 to 4 mg/kg, iv administered on day 56 after tumor implantation", "type": "functional, organism-based", "summary_of_the_method": "(§2)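 Athymic nude females, 4–6 weeks old, given ~2 × 10⁶ H1435 cells s.c. in the left flank on day 0; 10 mice/group. I.v. tail-vein doses (Dox-equivalent mg/kg) in 5% DMSO/95% D5W on days 7, 14 and 21, with all groups retreated on days 56, 63 and 70; vehicle controls. Caliper volume π × short² × long/6. Cube roots analysed with day-7 size as baseline covariate, by period.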"}, "Mus musculus [5]": {"tested_on": "Mus musculus", "experiment": "Toxicity in NOD/SCID mouse xenografted with human HepG2 cells expressing CES2 gene assessed as survival at 4 mg/kg, iv administered on day 7, 14 and 21 after tumor implantation", "type": "organism-based", "set-up": "dose 4 mg/kg, route intravenous", "conditions": "in vivo", "summary_of_the_method": "(§3)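 Female NOD/SCID mice, 4–6 weeks old, 10 per group. About 1.5 × 10⁷ N-Hep G2 cells were injected s.c. into the left flank. Tail-vein i.v. dosing (mg/kg Dox-equivalent weight) was given on days 7, 14 and 21. Vehicle was 5% DMSO/95% D5W, and controls received vehicle only. Body weight was measured weekly over the first 5 weeks. Survival was followed to study end.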"}, "Mus musculus [6]": {"tested_on": "Mus musculus", "experiment": "Toxicity in NOD/SCID mouse xenografted with human HepG2 cells expressing CES2 gene assessed as body weight change at 4 mg/kg, iv administered on day 7, 14 and 21 after tumor implantation", "type": "organism-based", "set-up": "dose 4 mg/kg, route intravenous", "conditions": "in vivo", "summary_of_the_method": "as §3"}, "Mus musculus [7]": {"tested_on": "Mus musculus", "experiment": "Toxicity in NOD/SCID mouse xenografted with human HepG2 cells expressing CES2 gene assessed as survival at 5 mg/kg, iv administered on day 7, 14 and 21 after tumor implantation", "type": "organism-based", "set-up": "dose 5 mg/kg, route intravenous", "conditions": "in vivo", "summary_of_the_method": "as §3"}, "HepG2 [8]": {"tested_on": "HepG2", "experiment": "Antitumor activity against human HepG2 cells expressing CES2 gene xenografted in pentyl PABC-doxazolidine-pretreated NOD/SCID mouse assessed as slowing of large, rapidly growing tumor growth at 5 mg/kg, iv administered on day 45 after tumor implantation", "type": "functional, organism-based", "set-up": "dose 5 mg/kg", "summary_of_the_method": "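NOD/SCID females, 4–6 weeks old, each given ~1.5 × 10⁷ N-Hep G2 cells s.c. in the left flank; 10 mice/group. Dosed i.v. by tail vein on days 7, 14 and 21, in mg/kg Dox-equivalent, from DMSO diluted into D5W (5% DMSO/95% D5W), 100 µL/mouse. Vehicle-only controls. The 3 mg/kg group was redosed at 5 mg/kg on days 45 and 52. Tumor volume (π × short diameter² × long diameter/6) measured weekly.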"}, "NCI-H1435 [9]": {"tested_on": "NCI-H1435", "experiment": "Antitumor activity against human NCI-H1435 cells expressing CES2 gene xenografted in pentyl PABC-doxazolidine-pretreated athymic nude mouse assessed as inhibition of tumor growth at 3 to 4 mg/kg, iv administered on day 63 after tumor implantation", "type": "functional, organism-based", "summary_of_the_method": "as §2"}, "[10]": {"experiment": "Toxicity in pentyl PABC-doxazolidine-treated NOD/SCID mouse xenografted with human HepG2 cells expressing CES2 gene assessed as mortality rate at 5 mg/kg, iv administered on day 52 after tumor implantation", "type": "organism-based", "set-up": "dose 5 mg/kg, route intravenous", "conditions": "in vivo, read-out: Activity", "summary_of_the_method": "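NOD/SCID females carried s.c. left-flank N-Hep G2 xenografts (about 1.5 × 10⁷ cells). They first received i.v. 3 mg/kg Dox-equivalent on days 7, 14 and 21. The same group was then redosed i.v. at 5 mg/kg on days 45 and 52 in 5% DMSO/95% D5W. There were 10 mice per group. Deaths were counted to the end of the study.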"}, "NCI-H460": {"tested_on": "NCI-H460", "experiment": "Cytotoxicity against human H460 cells expressing CES2 gene"}, "Mus musculus [11]": {"tested_on": "Mus musculus", "experiment": "Toxicity in athymic nude mouse xenografted with human NCI-H1435 cells expressing CES2 gene assessed as inflammatory cell infiltration in ileum administered with six iv injection of 3 to 4 mg/kg by hematoxylin/eosin staining-based microscopy", "type": "organism-based", "set-up": "dose 3-4 mg/kg, route intravenous", "conditions": "in vivo", "summary_of_the_method": "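Kidney and ileum taken from the H1435 nude-mouse study (six i.v. injections). Formalin-fixed for 24 h, paraffin-embedded, and cut into 4 µm sections. Sections deparaffinized in xylene, rehydrated through an ethanol series, stained in Harris hematoxylin for 50 s with eosin, then dehydrated and mounted. Morphology assessed by microscopy.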"}, "Mus musculus [12]": {"tested_on": "Mus musculus", "experiment": "Toxicity in NOD/SCID mouse xenografted with human HepG2 cells expressing CES2 gene assessed as occurrence of diarrhea at 3 mg/kg, iv administered on day 7, 14 and 21 after tumor implantation", "type": "organism-based", "set-up": "dose 3 mg/kg, route intravenous", "conditions": "in vivo"}, "NCI60": {"tested_on": "NCI60", "experiment": "Growth inhibition of human NCI60 cells after 2 days by sulforhodamine B assay", "type": "functional, cell-based"}, "[13]": {"experiment": "Cytotoxicity against human NCI-H1435 cells expressing CES2 gene after 5 to 6 days by MTT assay", "type": "functional", "summary_of_the_method": "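MTT growth assay: 2000–4000 viable cells plated, left overnight at 37 °C in 5% CO₂, then exposed to a range of drug concentrations for 5–6 days. MTT added at 0.4 mg/mL final for 4 h, and formazan dissolved in 0.2 N HCl in 75% isopropanol. Absorbance normalized to vehicle control and IC₅₀ obtained from the curves.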"}, "Mus musculus [14]": {"tested_on": "Mus musculus", "experiment": "Toxicity in athymic nude mouse xenografted with human NCI-H1435 cells expressing CES2 gene assessed as thickening of Bowman's capsule in glomerulus administered with six iv injection of 4 mg/kg by hematoxylin/eosin staining-based microscopy", "type": "organism-based", "set-up": "dose 4 mg/kg, route intravenous", "conditions": "in vivo", "summary_of_the_method": "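Female athymic nude mice, 4–6 weeks old, 10 per group. About 2 × 10⁶ H1435 cells were implanted s.c. into the left flank. I.v. tail-vein doses (Dox-equivalent) were given on days 7, 14, 21, 56, 63 and 70 in 5% DMSO/95% D5W. At sacrifice, organs were fixed in 10% formalin for 24 h and paraffin-embedded. Sections were cut at 4 µm and stained with hematoxylin/eosin for microscopy.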"}, "HepG2 [15]": {"tested_on": "HepG2", "experiment": "Cytotoxicity against human HepG2 cells expressing CES2 gene expressing CES2 gene after 5 to 6 days by MTT assay", "type": "functional"}}, "note": "Activity calls are given as the source filed them. The calls are words filed in the database; no cut-off is given here.", "data": [{"molecule": "CCCCCOC(=O)Nc1ccc(COC(=O)N2CO[C@@H]3[C@H](C)O[C@@H](O[C@H]4C[C@](O)(C(=O)CO)Cc5c(O)c6c(c(O)c54)C(=O)c4c(OC)cccc4C6=O)C[C@@H]32)cc1", "values": [{"measurement": "remaining at 24 h", "setting": "[1]", "value": 16, "unit": "%"}, {"measurement": "Activity", "setting": "Mus musculus [2]", "value": "Non-toxic"}, {"measurement": "Activity", "setting": "Mus musculus [3]", "value": "Non-toxic"}, {"measurement": "inhibition", "setting": "NCI-H1435 [4]", "value": "Active"}, {"measurement": "Activity", "setting": "Mus musculus [5]", "value": "Non-toxic"}, {"measurement": "Activity", "setting": "Mus musculus [6]", "value": "Active"}, {"measurement": "Activity", "setting": "Mus musculus [7]", "value": "Non-toxic"}, {"measurement": "Activity", "setting": "HepG2 [8]", "value": "Active"}, {"measurement": "inhibition", "setting": "NCI-H1435 [9]", "value": "Active"}, {"measurement": "mortality", "setting": "[10]", "value": 60, "unit": "%"}, {"measurement": "GI50", "setting": "NCI-H460", "value": 447, "unit": "nM"}, {"measurement": "Activity", "setting": "Mus musculus [11]", "value": "Non-toxic"}, {"measurement": "Activity", "setting": "Mus musculus [12]", "value": "Non-toxic"}, {"measurement": "growth inhibition (GI)", "setting": "NCI60", "value": "Active"}, {"measurement": "logIC50", "setting": "[13]", "value": -6.92}, {"measurement": "Activity", "setting": "Mus musculus [14]", "value": "Toxic"}, {"measurement": "logIC50", "setting": "HepG2 [15]", "value": -6.9}]}]}
